Screening data (PubChem)
AHR act = activates the human aryl hydrocarbon receptor; P35869; AHR-responsive luciferase reporter cells, luminescence; activation, % at 5 µM; 2.5% of 320,000 active; AID 2796; in the data active = activation above about 47%
SR-BI DiI inh = blocks mouse SR-BI lipid uptake from DiI-HDL. Q61009. 0.96% of 320,000 active. ldlA[mSR-BI] CHO cells, DiI-HDL uptake fluorescence, 3 h. inhibition, % at 12.5 µM;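 active = mean replicate inhibition of at least 70% and a set share of replicates each scoring 70 or more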
Yeast superoxide = lowers age-related superoxide in aged yeast cells. 0.18% of 330,000 active. S. cerevisiae aged cells, superoxide DHE fluorescence; hits give low values. superoxide response (% of plate mean), % at 10 µM;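 active = superoxide response under a set limit, about three screen SD below normal, cut at about 65% in these data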;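 also: yeast aged for seven days with compound at 30 °C before DHE staining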
SMARCA2 act = activators of SMARCA2 function; MG213 cells, MMTV-luciferase reporter, dexamethasone, overnight; 1% of 370,000 active; activation, % at 9.1 µM; in the data active = activation above about 7.8%
Hep lipid drop = modulators of hepatic lipid droplet formation. AML12 mouse hepatocytes, oleate lipid droplets, BODIPY imaging. inhibition, % at 6.5 µM. 0.4% of 240,000 active. AID 1656;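 active = lipid droplet intensity inhibited by at least 50%, with more than 500 cells counted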
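Material: mouse AML12 hepatocyte cell line, fixed after treatment; Timing: compound with oleate, overnight; Technique: high-content imaging of BODIPY-stained droplets and DAPI nuclei; Probe or stimulus: oleate, 100 µM final; Dosing: compound at 6.5 µM only.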
SR-BI DiI-HDL act = activators of SR-BI mediated HDL lipid uptake. 0.096% of 320,000 active. CHO ldlA[mSR-BI] cells, DiI-HDL uptake fluorescence, 3 h; 100 = double the neutral-control signal. activation, % at 12.5 µM. AID 504775;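 active = mean replicate activation of at least 60% and every replicate at or above 60%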
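Material: SR-BI-overexpressing, LDLR-lacking CHO cells | Dosing: Single compound concentration, delivered by pin transfer | Probe or stimulus: Labelled HDL, 10 µg/mL | Signal: Bottom-read cell fluorescence after medium removal, ex 550/em 595 nm | Schedule: 3 h, 37 °C | Evaluation: HDL uptake via cellular fluorescence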
AHR act cf = confirmation of human aryl hydrocarbon receptor activators | shares compounds with AHR act | AID 2845 | human cells, AHR-responsive luciferase reporter, luminescence | activation, % at 9 µM | 87% of 2,300 active; in the data active = activation above about 49%;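 also: HepG2 hepatoma cells carrying a DRE-driven firefly luciferase reporter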
PXR counter = counter-screen for AHR activators: human PXR activators; shares compounds with AHR act; cell-based PXR reporter, luciferase luminescence; activation, % at 11.6 µM; 88% of 2,300 active; in the data active = activation above about 11%;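 also: human hepatoma DPX-2 cells expressing full-length human PXR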
Target sequence (O75469 whole entry, looked up): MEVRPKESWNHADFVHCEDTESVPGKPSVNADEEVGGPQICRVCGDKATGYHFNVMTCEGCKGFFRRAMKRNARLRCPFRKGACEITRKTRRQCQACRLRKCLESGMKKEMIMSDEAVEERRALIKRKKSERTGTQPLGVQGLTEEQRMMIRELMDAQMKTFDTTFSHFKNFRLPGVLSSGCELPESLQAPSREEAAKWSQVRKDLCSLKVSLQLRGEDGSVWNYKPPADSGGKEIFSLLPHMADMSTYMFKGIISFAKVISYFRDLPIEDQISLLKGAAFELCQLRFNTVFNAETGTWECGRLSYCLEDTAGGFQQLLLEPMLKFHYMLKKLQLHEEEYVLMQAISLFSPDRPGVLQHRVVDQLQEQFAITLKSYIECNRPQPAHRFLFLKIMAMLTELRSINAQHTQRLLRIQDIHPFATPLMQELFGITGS
Each line names hits and unclear results; the compound was inactive in the other large screens (follow-up assays come after a bar, where shown). This is a sample that favours compounds with a hit; in the whole collection about 4.3% have one here.

O=C(/C=C(\Nc1cc(Cl)c(Cl)c(Cl)c1)c1ccccc1)c1ccccc1	none (no result: AHR act, SR-BI DiI inh, Yeast superoxide, Hep lipid drop, SR-BI DiI-HDL act)
O=C(CC1Nc2cccc3cccc(c23)NC1=O)Nc1ccccc1 (configuration not stated)	AHR act 136 | AHR act cf 99 | PXR counter 79
CCN=C1NC(c2ccc(Cl)cc2)C(C(=O)OC)=C(C)N1Cc1cccc(C(F)(F)F)c1 (configuration not stated)	none (no result: AHR act, SR-BI DiI inh, Yeast superoxide, Hep lipid drop, SR-BI DiI-HDL act)
CC(C)[C@@H]1NC(=O)[C@H]2C[C@@]3(c4ccccc4)c4ccccc4N[C@H]3N2C1=O	none (no result: AHR act, SR-BI DiI inh, Yeast superoxide, Hep lipid drop, SR-BI DiI-HDL act)
CCOC(=O)/C=C/C(=O)OCC(=O)Nc1ccc(OC)c(Cl)c1	none
CCN=C1NC(c2ccccc2C(F)(F)F)C(C(=O)OC)=C(C)N1C (configuration not stated)	none (no result: AHR act, SR-BI DiI inh, Yeast superoxide, Hep lipid drop, SR-BI DiI-HDL act)
CN1CCN(CCCNC(=O)c2ccc(CS(=O)(=O)c3ccc(Br)cc3)o2)CC1	AHR act 81 (no result: Hep lipid drop) | AHR act cf inactive | PXR counter 12
O=C(NCc1ccccc1)[C@@H]1CCCN1C(=O)[C@H]1CCCN1C(=O)c1ccccc1F	none (no result: AHR act, SR-BI DiI inh, Yeast superoxide, Hep lipid drop, SR-BI DiI-HDL act)
CN1CCSc2ccc(C(=O)Nc3ccc(Cl)cc3)cc21	AHR act 215.1 (no result: SR-BI DiI inh, SR-BI DiI-HDL act) | AHR act cf 135.3 | PXR counter 70.2
CCCc1cc(C(=O)Nc2ccc(CC)cc2)no1	none
O=C(Nc1ccc(Br)cc1)c1cccc(N2C(=O)C3CCCCC3C2=O)c1 (configuration not stated)	AHR act 114 | AHR act cf inactive | PXR counter 18
O=C(NCCCn1ccnc1)c1cc2ccccc2o1	none
Cc1nc2ccccn2c1C(=O)Nc1ccc(Cl)cc1	AHR act 91.4 | AHR act cf 152.4 | PXR counter 15.7
C=CCN(CC#Cc1ccccn1)Cc1ccc(OC)cc1OC	none (no result: AHR act, SR-BI DiI inh, Yeast superoxide, Hep lipid drop, SR-BI DiI-HDL act)
Cc1cnnc2ccc3c(no[n+]3[O-])c12	none (no result: Hep lipid drop)
CCOc1ccccc1NC(=O)c1ccoc1C	AHR act 80.9 | AHR act cf 88.8 | PXR counter 12.9
COc1cccc(/C=C2\CC3(OC(=O)C4CCCC4)CCCN2C3)c1 (configuration not stated)	none (no result: AHR act, SR-BI DiI inh, Yeast superoxide, Hep lipid drop, SR-BI DiI-HDL act)
Cc1cccc2c1N(C(=O)c1ccco1)C(C)(C)c1ssc(=S)c1-2	none (no result: Hep lipid drop)
COc1cccc(CC(=O)O[C@@H]2CCC[C@@]3(C(=O)N(Cc4ccccc4)c4ccccc43)[C@H]2NC(=O)CCc2ccccc2)c1	none (no result: AHR act, SR-BI DiI inh, Yeast superoxide, Hep lipid drop, SR-BI DiI-HDL act)
COC(=O)[C@]12C[C@H](CC(=O)NCc3cccc4ccccc34)C(=O)N(Cc3ccc(Cl)cc3Cl)C1=C[C@H](C(C)C)O[C@@H]2C1CC1	none (no result: AHR act, SR-BI DiI inh, Yeast superoxide, Hep lipid drop, SR-BI DiI-HDL act)
NNc1nc2ccc(Cl)cc2s1	AHR act 115 | AHR act cf 106 | PXR counter 22
Clc1ccc(-n2c(Cc3cccs3)nnc2SC/C=C/c2ccccc2)cc1	none (no result: AHR act, SR-BI DiI inh, Yeast superoxide, Hep lipid drop, SR-BI DiI-HDL act)
Cc1cc(N/N=C/c2ccccc2O)c2ccccc2n1	AHR act 106.9 | AHR act cf 123.6 | PXR counter 13.1
Cc1cccc(-c2sc(Nc3ccccc3)n[n+]2-c2ccccc2)c1	AHR act 108 (no result: Hep lipid drop) | AHR act cf 50 | PXR counter 132
NC(=O)CN1CCN(CCN2C(=O)c3cccc4cccc(c34)C2=O)CC1	none
Cc1cccc2sc(NNC(=O)C3COc4ccccc4O3)nc12 (configuration not stated)	AHR act 95 | AHR act cf inactive | PXR counter 20
CCCCCCC(=O)NC1CCCCN(Cc2ccc(C)cc2)C1=O (configuration not stated)	none (no result: AHR act, SR-BI DiI inh, Yeast superoxide, Hep lipid drop, SR-BI DiI-HDL act)
O=C(Cn1nc(CNc2ccc(Cl)cc2)[n+]2c1CCCCC2)c1ccc(Br)cc1	AHR act 100 | AHR act cf inactive | PXR counter 24
Oc1[nH]c2ccccc2c1N=Nc1ccc(F)cc1	AHR act 94 | AHR act cf 91 | PXR counter inactive
COC(=O)C1CN(Cc2ccc(Cl)cc2)CCS(=O)(=O)N1Cc1cn(Cc2ccccc2)nn1 (configuration not stated)	none (no result: AHR act, SR-BI DiI inh, Yeast superoxide, Hep lipid drop, SR-BI DiI-HDL act)
COC(=O)[C@]12C[C@H](CC(=O)NCCCN3CCCC3=O)C(=O)N(Cc3ccc4c(c3)OCO4)C1=C[C@H](COCc1ccccc1)O[C@@H]2C	none (no result: AHR act, SR-BI DiI inh, Yeast superoxide, Hep lipid drop, SR-BI DiI-HDL act)
Cc1ccc(-n2c(=O)[nH]cc(C(=O)Nc3ccc4c(c3)OCO4)c2=O)cc1C	AHR act 88.5 | AHR act cf 67.5
O=C(Nc1ccccn1)c1ccc2ccccc2c1O	AHR act 151.0 | AHR act cf 151.8 | PXR counter 16.2
Nc1nc(-c2cccnc2)nc2sc3c(c12)CCCC3	AHR act 117.7 | AHR act cf 90.0 | PXR counter 72.0
CN(CCCOC(=O)CC1C=CCC1)C1CN(Cc2cn(Cc3ccccc3Cl)nn2)S(=O)(=O)C1 (configuration not stated)	none (no result: AHR act, SR-BI DiI inh, Yeast superoxide, Hep lipid drop, SR-BI DiI-HDL act)
Cn1c(=O)c(-c2ccccc2)nn2c3ccccc3nc12	AHR act 110 | AHR act cf 131 | PXR counter 19
Nc1nc(NCCCN2CCOCC2)nc(Nc2ccc(F)cc2)c1[N+](=O)[O-]	AHR act 83.3 | AHR act cf inactive | PXR counter 29.3
Clc1ccccc1-c1nc(-c2cccnc2)no1	AHR act 105.4 | AHR act cf 123.1 | PXR counter 13.8
C=CCCC(=O)Nc1nc(C)c(-c2csc(Nc3cccc(OC)c3)n2)s1	AHR act 301, SR-BI DiI inh 87 (no result: Hep lipid drop) | AHR act cf 100 | PXR counter 14
COC(=O)CSc1nnc(-c2n[nH]c3c2CCC3)n1N	none (no result: AHR act, SR-BI DiI inh, Yeast superoxide, Hep lipid drop, SR-BI DiI-HDL act)
CC1Cc2ccccc2N1C(=O)COc1ccc2c(c1)OCO2 (configuration not stated)	AHR act 84 | AHR act cf 95 | PXR counter 66
Cc1nnc(C)n1N=Cc1ccc(Cl)c([N+](=O)[O-])c1	none (no result: AHR act, SR-BI DiI inh, Yeast superoxide, Hep lipid drop, SR-BI DiI-HDL act)
CN(C)C(/C=C/Nc1ccc(C#N)cc1)=C(C#N)C#N	AHR act 109 (no result: Hep lipid drop) | AHR act cf 102 | PXR counter 25
COC(=O)[C@]12C[C@H](CC(=O)NCCC(C)C)C(=O)N(Cc3cccc4ccccc34)C1=C[C@H](C(C)C)O[C@@H]2C1CC1	none (no result: AHR act, SR-BI DiI inh, Yeast superoxide, Hep lipid drop, SR-BI DiI-HDL act)
Clc1cccc(/C(Cc2nc3ccccc3[nH]2)=N\Nc2ccccc2)c1	AHR act 102 | AHR act cf 96 | PXR counter 43
O=C(NCc1ccco1)c1cccn2c(=O)c3cc4ccccc4cc3nc12	none (no result: AHR act, SR-BI DiI inh, Yeast superoxide, SMARCA2 act, SR-BI DiI-HDL act)
Cc1cc(C)nc(Nc2n[nH]c(-c3ccccc3C)n2)n1	AHR act 87 | AHR act cf 131 | PXR counter 45
CC(=O)Nc1cccc2c1C(=O)N(c1ccc(C)cc1)C2=O	AHR act 99 | AHR act cf 99
Clc1ccc(-c2n[nH]c3c2CCC3)cc1Cl	AHR act 99.8 (no result: SR-BI DiI inh, Hep lipid drop, SR-BI DiI-HDL act) | AHR act cf 98.6 | PXR counter 20.6
Cn1cc(/C=C2\SC(=O)N(c3ccc(O)cc3)C2=O)c2ccccc21	none
Nc1[nH]c(C(=O)c2ccccc2)c(-c2ccc(F)cc2)c1C(=O)c1c[nH]c2ccccc12	none (no result: AHR act, SR-BI DiI inh, Yeast superoxide, Hep lipid drop, SR-BI DiI-HDL act)
O=C(NCc1ccco1)C(Cc1ccccc1)N1C(=O)c2ccccc2C1=O (configuration not stated)	AHR act 111.7 | AHR act cf 92.7 | PXR counter 66.1
